# Compound activity: PubChem, several laboratories
# Most compounds without a hit are left out; they make up all but 2.5% or so of the library.
# NPY1 pot ag: human NPY-Y1 potentiation or agonism, primary screen | P25929 | NPY-Y1 expressing cells, potentiator/agonist activation | activation, % at 3.6 µM | 0.37% of 220,000 active; in the data active = activation above about 33%, passing the limit was not always enough;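 note: cells stimulated with NPY at EC10 then isoproterenol at EC100; 0% = low agonist plus stimulus and 100% = saturating agonist plus stimulus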
# Target sequence (P25929 whole entry, looked up): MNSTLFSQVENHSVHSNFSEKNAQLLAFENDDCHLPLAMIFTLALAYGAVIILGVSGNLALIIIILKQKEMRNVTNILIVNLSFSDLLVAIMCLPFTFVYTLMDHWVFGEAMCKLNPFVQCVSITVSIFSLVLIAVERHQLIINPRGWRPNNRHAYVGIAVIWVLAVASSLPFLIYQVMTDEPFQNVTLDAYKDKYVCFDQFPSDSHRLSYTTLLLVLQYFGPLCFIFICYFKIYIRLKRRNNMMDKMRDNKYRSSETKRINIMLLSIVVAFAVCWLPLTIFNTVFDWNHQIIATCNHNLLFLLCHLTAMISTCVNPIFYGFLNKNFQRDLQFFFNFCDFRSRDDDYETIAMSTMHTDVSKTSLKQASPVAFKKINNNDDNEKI
# Insulin prom inh: TRM-6 insulin promoter activity inhibition; inhibition, % at 2 µM; 0.9% of 130,000 active; TRM-6 cells, insulin promoter-eGFP reporter, imaging; reporter expression induced with tamoxifen;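 active = inhibition above the mean plus 3 SD, with well images judged a real hit on visual review, cut at about 60% in these data, passing the limit was not always enough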
# NPY2 pot ag: potentiates or activates human NPY-Y2 receptor; cells expressing NPY-Y2, potentiator/agonist read-out; activation, % at 3.6 µM; 0.45% of 220,000 active; in the data active = activation above about 27%;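 note: cells stimulated with NPY near EC25 plus isoproterenol at EC100; 0% = vehicle plus submaximal agonist and 100% = vehicle plus saturating agonist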
# NPY Y2 blocker: antagonists of human neuropeptide Y receptor Y2. P49146. NPY-Y2 expressing cells, antagonist mode. inhibition, % at 2.7 µM. 0.99% of 140,000 active; in the data active = inhibition above about 17%;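 note: 0% = vehicle with agonist challenge and 100% = reference antagonist with challenge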
# Insulin prom up: MIN6 insulin promoter up-regulation; z-score at 5 µM; AID 1625; 0.3% of 190,000 active; MIN6 insulin promoter-GFP reporter, high-content imaging; hits give high values;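 active = z-score above 3 at 5 µM with at least 500 cells counted in the well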
# NPY Y1 blocker: NPY-Y1 (human) receptor antagonism; 1% of 200,000 active; HEK293-CNG Y1 cells, membrane potential fluorescence; NPY at EC95, then isoproterenol; AID 1040; inhibition, % at 3.6 µM;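 active = inhibition above the campaign mean inhibition of all tested compounds plus 3 SD, cut at about 20% in these data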;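 note: 0% = DMSO wells given NPY plus isoproterenol and 100% = isoproterenol alone without NPY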
#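 System: HEK293 cells with Y1 receptor plus CNG channel / Probe or stimulus: NPY 25 nM then isoproterenol 1 µM plus Ro 20-1724 25 µM / Compound: one concentration, 3.6 µM, in 0.4% DMSO / Schedule: compound incubation 1 h at room temperature, readout 45 min post-stimulation / Measured by: membrane potential fluorescence / Read-out: % inhibition of NPY effect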
# NPY-Y1 confirm: confirmation of human NPY-Y1 receptor potentiators or agonists. cell-based NPY-Y1 potentiator/agonist assay. AID 1546. shares compounds with NPY1 pot ag. 20% of 280 active. activation, % at 3.6 µM; in the data active = activation above about 45%;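 note: cells challenged with NPY at its EC10 plus isoproterenol stimulus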
# NPY-Y2 counter: NPY-Y2 potentiation or agonism as NPY-Y1 counter-screen. 20% of 280 active. HEK293-CNG cells, membrane-potential fluorescence (FLIPR), 1536-well. activation, % at 3.6 µM. shares compounds with NPY1 pot ag. AID 1649; in the data active = activation above about 33%
# NPY-Y1 ag: activates human NPY-Y1, counter-screen for NPY-Y1 potentiators. shares compounds with NPY1 pot ag. HEK293 Y1-CNGC, membrane potential fluorescence, agonist mode. activation, % at 3.6 µM. 50% of 280 active. AID 1697;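 active = percent activation above the mean of DMSO-only control wells plus 3 SD of those wells, cut at about 18% in these data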;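 note: cells challenged with isoproterenol plus Ro 20-1724 with no NPY in test wells; Y1 agonism lowers isoproterenol-driven cAMP and reduces probe fluorescence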
# NPY-Y2 ag: human NPY-Y2 agonism as NPY-Y1 counter-screen. 67% of 280 active. AID 1698. HEK293 Y2-CNGC, membrane potential fluorescence, agonist mode. activation, % at 3.6 µM. shares compounds with NPY1 pot ag;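 active = activation above the solvent-only control wells' mean plus 3 SD, cut at about 11% in these data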;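 note: 0% = DMSO with isoproterenol and 100% = 40 nM NPY maximal response; agonism lowers cAMP so well fluorescence drops in active wells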
# CNGC counter: blocks cyclic nucleotide gated channel in NPY-Y1 counter-screen | inhibition, % at 3.6 µM | HEK293-CNG parental, isoproterenol cAMP, membrane potential fluorescence | AID 1704 | shares compounds with NPY1 pot ag | 42% of 280 active;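 active = inhibition above the mean of stimulated solvent-only control wells plus 3 SD, cut at about 22% in these data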;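 note: 0% = isoproterenol-stimulated DMSO wells and 100% = unstimulated DMSO wells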
# The depositor's hits bear a star; / = no result given.
SMILES,NPY1 pot ag,Insulin prom inh,NPY2 pot ag,NPY Y2 blocker,Insulin prom up,NPY Y1 blocker,NPY-Y1 confirm,NPY-Y2 counter,NPY-Y1 ag,NPY-Y2 ag,CNGC counter
C[C@@H](C(=O)Nc1cccc(S(=O)(=O)N2CCOCC2)c1)N1C(=O)C2CC=CCC2C1=O (some centres not stated),2,32,3,/,0.06,-6,/,/,/,/,/
CCOC(=O)C1=C(c2ccccc2)NC(=O)NC1c1cc(Br)c(O)c(OC)c1 (configuration not stated),42*,/,12,/,0.96,-3,0,3,-3,1,-2
O=C(N/N=C/c1c[nH]c2ccc(Br)cc12)C1CC1,58*,/,28,/,-1.6,/,40,34*,50*,43*,47*
CCOc1ccc(CCNC(=O)Cn2c(=O)oc3ccccc32)cc1OCC,-7,-20,0,3,/,1,/,/,/,/,/
Cc1cccc(OCc2nnc(SCC(=O)Nc3ncc(C)s3)o2)c1,19,/,3,/,0.43,3,/,/,/,/,/
Cc1noc2ncnc(Sc3ccc(Cl)cc3)c12,66*,18,4,11,0.9,-2,-4,-6,-11,6,-7
O=C(NNc1c(Cl)cccc1Cl)C1CCC1,5,/,10,/,-0.16,/,/,/,/,/,/
Cc1ccc(/C=N/N2CCN(Cc3cccc4ccccc34)CC2)o1,13,22,1,3,/,-3,/,/,/,/,/
COCCn1c(N/N=C(C)/C=C/c2ccccc2)nc2c1c(=O)[nH]c(=O)n2C,-3,/,1,/,-0.55,-1,/,/,/,/,/
CC(C)CNc1nc(Oc2ccc(=O)[nH]n2)nc(N2CCOCC2)n1,10,/,3,/,0.99,0,/,/,/,/,/
COC(=O)CSc1ccc(S(=O)(=O)N2CCCCCC2)cc1[N+](=O)[O-],60*,/,0,/,0.19,-12,121*,100*,108*,104*,99*
CC(=O)c1sc(Nc2nc3ccc(F)cc3s2)nc1C,45*,/,17,-5,0.08,-20,28,15,16,20*,19
CC(=O)c1ccc(NC(=S)NC(C)c2ccc(Cl)cc2Cl)cc1 (configuration not stated),37*,27,25,/,0.11,-5,48*,27,37*,35*,36*
FC(F)(F)c1cccc(NC(=S)Nc2ccc(Cl)c(Cl)c2)c1,45*,/,33,/,-1.8,/,26,29,7,25*,19
CCn1c(SCC(=O)Nc2ccc3c(c2)oc2ccccc23)nnc1-c1ccc(N)cc1,46*,-10,20,-4,/,1,43,37*,38*,43*,21
COC(=O)CC1(C(=O)OC)Oc2ccc(Br)cc2C(=O)N1c1cc(Cl)c(Cl)cc1Cl (configuration not stated),49*,/,18,/,-1.9,/,22,5,10,7,20
COc1cc(/C=N/NC(=O)C(Cc2c[nH]c3ccccc23)NC(=O)OCC(C)C)cc([N+](=O)[O-])c1OCc1ccccc1 (configuration not stated),39*,/,25,/,-2.2,-4,34,30,24*,38*,25*
NC(=O)Cn1c(-c2nonc2N)nc2ccccc21,5,43,-15,/,0.64,-3,/,/,/,/,/
CCc1ccc(CN(C)Cc2nc(COc3ccccc3)no2)nc1,-6,/,-2,/,0.23,2,/,/,/,/,/
CC(=O)Oc1cc2c3c(c1)/C(=C1/SC(=S)NC1=O)C(=O)N3C(C)(C)C=C2C,51*,/,23,/,/,/,42,40*,37*,43*,40*
CC(=O)NC12CC3CC(C1)CC(C(=O)OCC(=O)Nc1ncc(Cl)c(C)c1Cl)(C3)C2,45*,54,8,1,-0.03,-1,3,-1,-5,3,-5
CCOc1ccc(NC(=S)NNC(=S)Nc2cccc(C(F)(F)F)c2)cc1,54*,/,31,/,0.01,/,29,21,24*,32*,5
N#C/C(=C\c1ccc(O)c([N+](=O)[O-])c1)c1nc2ccccc2s1,39*,-9,7,/,-0.61,-7,15,12,9,4,16
O=C(Nc1ccc(N2CCCCC2)c(Cl)c1)c1ccc(N2CCOCC2)c([N+](=O)[O-])c1,42*,17,10,0,1.4,-5,48*,37*,34*,40*,25*
O=C(OCC(=O)N1CCCc2ccccc21)c1cnc(Cl)c(Cl)c1,49*,/,19,6,-0.3,-1,31,16,22*,7,25*
SMILES,NPY1 pot ag,Insulin prom inh,NPY2 pot ag,NPY Y2 blocker,Insulin prom up,NPY Y1 blocker,NPY-Y1 confirm,NPY-Y2 counter,NPY-Y1 ag,NPY-Y2 ag,CNGC counter
COc1ccc2cc(C3(C)NC(=O)NC3=O)ccc2c1 (configuration not stated),68*,/,8,-1,0.86,-7,0,-5,-6,-3,-8
O=C(c1ccc2c3c(cccc13)CC2)C1CCCN(Cc2ccncc2)C1 (configuration not stated),77*,/,2,/,-1.5,1,-27,-4,-33,-7,-7
CC(C)S(=O)(=O)c1csc(C(=O)Nc2ccc(F)cc2)c1N,3,/,8,/,0.03,/,/,/,/,/,/
CC(C)N(C(=O)c1sc2cc([N+](=O)[O-])ccc2c1Cl)C(C)C,85*,60,23,4,1.2,1,9,7,-2,18*,6
N#CCC(=N)N1CCN(c2ccccc2Cl)CC1,0,-177,-13,3,-0.33,1,/,/,/,/,/
CC(O)C1CCC2C3CC[C@H]4CC(O)CCC4(C)C3CC3(OCCO3)C12C (some centres not stated),57*,8,9,-3,0.9,2,6,3,-10,2,12
O=C(CCN1C(=O)COc2ccccc21)N1CCCCC1,6,21,-8,1,-0.33,-2,/,/,/,/,/
